From ChEMBL document CHEMBL3526053, “Species-dependent uptake of glycylsarcosine but not oseltamivir in Pichia pastoris expressing the rat, mouse, and human intestinal peptide transporter PEPT1” (Drug Metab Dispos, 2012) come the findings set out here.

Common to all, as to assay type: ADME
In data set [1] the target is T1, Solute carrier family 15 member 1 (Mus musculus, UniProt Q9JIP7).
T1 sequence (Q9JIP7 whole entry): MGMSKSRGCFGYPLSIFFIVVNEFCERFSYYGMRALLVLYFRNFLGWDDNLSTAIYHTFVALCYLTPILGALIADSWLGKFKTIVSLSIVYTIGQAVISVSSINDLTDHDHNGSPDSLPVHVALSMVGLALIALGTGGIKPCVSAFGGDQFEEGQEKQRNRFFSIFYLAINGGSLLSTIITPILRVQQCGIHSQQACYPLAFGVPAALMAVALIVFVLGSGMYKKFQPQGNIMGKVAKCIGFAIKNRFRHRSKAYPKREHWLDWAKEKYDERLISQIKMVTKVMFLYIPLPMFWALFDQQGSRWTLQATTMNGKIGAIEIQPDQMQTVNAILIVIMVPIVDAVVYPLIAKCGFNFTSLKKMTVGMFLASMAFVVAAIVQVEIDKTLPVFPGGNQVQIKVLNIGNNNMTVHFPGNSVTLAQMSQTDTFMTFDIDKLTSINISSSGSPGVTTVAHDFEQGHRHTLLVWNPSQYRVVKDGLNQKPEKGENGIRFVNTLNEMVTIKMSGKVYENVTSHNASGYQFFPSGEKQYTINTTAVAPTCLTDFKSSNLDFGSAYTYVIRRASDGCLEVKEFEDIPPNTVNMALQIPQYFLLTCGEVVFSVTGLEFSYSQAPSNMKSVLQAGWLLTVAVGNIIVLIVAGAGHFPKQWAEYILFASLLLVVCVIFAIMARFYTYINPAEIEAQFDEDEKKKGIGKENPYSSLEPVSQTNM
In words: Drug uptake in Pichia pastoris GS115 expressing mouse recombinant PEPT1 at 5 uM after 30s by dual-channel liquid scintillation counting analysis in presence of cefadroxil relative to control. The conditions noted are these: 0.5 min. The method, boiled down:
(§1)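 [3H]GlySar 5.0 µM final, 30-s uptake at 24°C in 100 mM potassium phosphate pH 6.5, with or without a potential inhibitor at 10 mM. Cells are methanol-induced transformants. Values are vector-subtracted and expressed as percent of buffer control. Mean ± SE (n=3). ANOVA with Dunnett's test.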

For data set [2], the target named is T2, Solute carrier family 15 member 1 (Homo sapiens, UniProt P46059).
T2 sequence (P46059 whole entry): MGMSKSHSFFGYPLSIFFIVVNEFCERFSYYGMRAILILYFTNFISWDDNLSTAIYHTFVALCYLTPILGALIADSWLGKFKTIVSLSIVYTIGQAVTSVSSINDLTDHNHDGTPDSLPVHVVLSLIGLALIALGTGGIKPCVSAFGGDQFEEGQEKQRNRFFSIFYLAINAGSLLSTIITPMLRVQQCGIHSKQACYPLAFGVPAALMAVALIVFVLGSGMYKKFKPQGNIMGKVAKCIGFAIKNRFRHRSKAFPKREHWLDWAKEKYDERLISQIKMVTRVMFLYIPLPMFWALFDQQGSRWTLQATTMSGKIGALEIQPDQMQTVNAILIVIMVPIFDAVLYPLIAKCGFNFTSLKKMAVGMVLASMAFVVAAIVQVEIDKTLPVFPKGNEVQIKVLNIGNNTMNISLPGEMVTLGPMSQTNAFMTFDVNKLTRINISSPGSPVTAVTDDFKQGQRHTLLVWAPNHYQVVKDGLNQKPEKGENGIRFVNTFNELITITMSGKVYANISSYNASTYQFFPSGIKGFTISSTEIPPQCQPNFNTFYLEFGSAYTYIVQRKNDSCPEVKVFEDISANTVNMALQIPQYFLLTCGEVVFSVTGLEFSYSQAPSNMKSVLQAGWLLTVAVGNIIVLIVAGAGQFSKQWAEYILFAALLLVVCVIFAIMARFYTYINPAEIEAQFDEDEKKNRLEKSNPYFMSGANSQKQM
In words: Drug uptake in Pichia pastoris GS115 expressing human recombinant PEPT1 at 5 uM after 30s by dual-channel liquid scintillation counting analysis relative to control. The note with it: 0.5 min. The method, boiled down:
as §1

Data set [3] deals with T2, Solute carrier family 15 member 1. In words: Drug uptake in Pichia pastoris GS115 expressing human recombinant PEPT1 at 5 uM after 30s by dual-channel liquid scintillation counting analysis in presence of glycine relative to control. The note with it: 0.5 min. The gist of the method:
as §1

The next data set has as its target T3, PEPT1 (Homo sapiens, UniProt P46059).
T3 sequence (P46059 whole entry): T2 sequence (P46059 whole entry)
In words: Drug uptake in Pichia pastoris GS115 expressing human recombinant PEPT1 at 5 uM after 30s by dual-channel liquid scintillation counting analysis relative to vector control. The conditions noted are these: read-out: FC. The gist of the method:
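5.0 µM radiolabelled substrate uptake for 30 s at 24°C in pH 6.5 phosphate buffer by induced transformants. Radioactivity is counted by liquid scintillation and normalised to OD600. Results are compared with pPIC3.5K vector-alone cells. Mean ± SE (n=6).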

The target of data set [4] is T2, Solute carrier family 15 member 1. In words: Drug uptake in Pichia pastoris GS115 expressing human recombinant PEPT1 at 5 uM after 30s by dual-channel liquid scintillation counting analysis in presence of SITS relative to control. The conditions noted are these: 0.5 min. The gist of the method:
as §1

Data set [5] has as its target T1, Solute carrier family 15 member 1. The experiment in a line: Drug uptake in Pichia pastoris GS115 expressing mouse recombinant PEPT1 at 5 uM after 30s by dual-channel liquid scintillation counting analysis in presence of cephradine relative to control. The conditions noted are these: 0.5 min. The gist of the method:
as §1

The target is the same in data set [6]. In words: Drug uptake in Pichia pastoris GS115 expressing mouse recombinant PEPT1 at 5 uM after 30s by dual-channel liquid scintillation counting analysis in presence of GlyPro relative to control. The conditions noted are these: 0.5 min. The gist of the method: as §1
Data set [7] has the same target. In words: Drug uptake in Pichia pastoris GS115 expressing mouse recombinant PEPT1 at 5 uM after 30s by dual-channel liquid scintillation counting analysis in presence of L-histidine relative to control. The note with it: 0.5 min. The method, boiled down: as §1
The target is the same in data set [8]. The experiment in a line: Drug uptake in Pichia pastoris GS115 expressing mouse recombinant PEPT1 at 5 uM after 30s by dual-channel liquid scintillation counting analysis in presence of elacridar relative to control. The note with it: 0.5 min. The gist of the method:
as §1

The target of data set [9] is T2, Solute carrier family 15 member 1. In words: Drug uptake in Pichia pastoris GS115 expressing human recombinant PEPT1 at 5 uM after 30s by dual-channel liquid scintillation counting analysis in presence of cephalothin relative to control. The conditions noted are these: 0.5 min. The method, boiled down: as §1

Regarding `[3H]C(C(=O)O)N(C)C(=O)CN` (stereo not given), the Drug uptake turned out to be 16.7% in data set [1]; 100% in [2]; 130% in data set [3]; 127% in [4]; 9.8% in [5]; 1.9% in data set [6]. Also, the Drug uptake in data set [7] worked out at 103%; in [8] it was 89.3%; in data set [9], 84.8%. For the same compound, the uptake ratio at 0.5 min, 5 µM at PEPT1 turned out to be 23.
